Measured values: ChEMBL document CHEMBL1789904, “Imaging of Plasmodium liver stages to drive next-generation antimalarial drug discovery” (Science, 2011)

System: Plasmodium yoelii
Assay: NOVARTIS: Antimalarial liver stage activity measured as reduction in Plasmodium yoelii schizont area in HepG2-A16-CD81 cells by immuno-fluorescence, and median schizont size at 10uM compound concentration
Assay type: functional, organism-based
Conditions: for IC50: Plasmodium yoelii, HepG2-A16-CD81
Procedure, shortened: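 Host and parasite nuclei stained with Hoechst 33342, parasites with αPyHSP70 antibody; 25 images per well by high-content imaging; median parasite (schizont) area measured by automated image analysis, ~50 schizonts per experiment, two or more independent experiments.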

| SMILES | Schizont size [um] | IC50 [nM] |
| --- | --- | --- |
| Cc1nc2ccc(Br)cc2c(O)c1CC(C)C | 30.79 | 244 |
| CN(C)c1ccc(C(=Cc2cc(-c3ccccc3)cc(-c3ccccc3)[o+]2)c2ccc(N(C)C)cc2)cc1 | 26.72 | 51.9 |
| Fc1ccc2nc(Nc3nc(-c4ccccn4)cs3)sc2c1 | 22.86 | 43.8 |
| CC1(C)N=C(N)N=C(N)N1c1ccc(I)cc1.Cl | 33.82 | 10 |
| CCOc1ccc(N2C(N)=NC(N)=NC2(C)C)cc1.Cl | 35.59 | 46.8 |
| CCOC(=O)C1=C(c2ccccc2)N=c2sc(=Cc3cc(C)n(-c4ccc(F)cc4)c3C)c(=O)n2C1c1cccc(OC)c1OC (configuration not stated) | 106.25 | 2450 |
| CCOC(=O)c1ccc(OCC2c3cc(OC)c(OC)cc3CCN2C(=O)c2ccc([N+](=O)[O-])cc2)cc1 (configuration not stated) | 226.39 | > 10000 |
| CCCCCCCn1c2c(c(=N)c3ccccc31)CCC2.I | 23.59 | 76.5 |
| COc1ccc2[nH]c(=O)c(CN(C(=S)Nc3ccccc3OC)C3CCCC3)cc2c1 | 157.5 | > 9740 |
| Cc1[nH]c2ccccc2c(=O)c1Br | 29.43 | 214 |
| Cc1cccc(C)c1N(CC(=O)NCc1ccco1)S(C)(=O)=O | 194.24 | > 10000 |
| COc1ccccc1Nc1nc(NCc2ccccc2)c2ccccc2n1.Cl | 40.29 | 91.3 |
| COc1ccc2nc(C)cc(Nc3ccc(Oc4ccc5ccccc5c4Cl)c(Cl)c3)c2c1 | 31 | 114 |
| NCC(=O)N1CCn2c(nc(-c3ccccc3)c2Nc2ccc3c(c2)OCO3)C1 |  | 221 |
| CCN1/C(=C/c2ccc3ccccc3[n+]2CC)Sc2sc3ccccc3c21 | 32.77 | 6.21 |
| CCOC(=O)c1cnc2ccc(OC)cc2c1NCc1cccs1 | 31.63 | 193 |
| COc1cccc(N2C(N)=NC(N)=NC2(C)C)c1.Cl | 38.1 | 29.5 |
| CCOC(=O)c1c(CNC)n(C)c2cc(Br)c(O)cc12.O=CO.O=CO | 175.56 | > 10000 |
| Nc1nonc1-n1nnc(C(=O)NN=Cc2ccc(F)c(Br)c2)c1-c1ccc([N+](=O)[O-])cc1 | 246.12 | > 10000 |
| N#Cc1ccc(NC(=O)NC2CC3CCCC(C2)N3CCc2ccccc2)cc1 (configuration not stated) | 62 | 497 |
| Cc1ccc(S(=O)(=O)Nc2nc3n(n2)C(c2ccccc2)C=C(c2ccccc2)N3)cc1 (configuration not stated) | 198.42 | > 10000 |
| Cc1ccc(-c2nn3c(O)c4c(nc3c2C)CCCC4)cc1 | 28.7 | 11.3 |
| COc1cccc(OC)c1C(=O)Nn1c(-c2cccc(C)c2)nc2ccccc2c1=O |  | > 10000 |
| CCN(CC)CCCC(C)Nc1c2ccc(Cl)cc2nc2ccc(OC)cc12 (configuration not stated) [QUINACRINE] | 26.3 | 166 |
| N#CCSc1nc2ccccc2c2nc(CCc3c[nH]c4ccccc34)nn12 | 221.17 | > 10000 |
| COc1ccccc1Cc1nc2ccccc2nc1SCC(=O)Nc1cccc(C(F)(F)F)c1 | 187.88 | > 10000 |

| SMILES | Schizont size [um] | IC50 [nM] |
| --- | --- | --- |
| Clc1ncnc2ncn(Cc3ccccc3)c12 | 220.34 | > 10000 |
| CCC(C)Nc1nc(NC(C)CC)nc(N2CCCCCC2)n1 (configuration not stated) | 20.35 | 300 |
| Cc1ccc(-n2c(-c3ccccc3)cc(C=NNC(=O)c3cccc(-n4c(C)ccc4C)c3)c2-c2ccccc2)cc1 | 30.06 | 47.9 |
| CCOC(=O)c1ccc2nc(-c3ccccc3)cc(O)c2c1 | 20.67 | 20 |
| Fc1ccc(Nc2nc(NCc3ccccc3)c3ccccc3n2)cc1 | 154.58 | 3790 |
| N#Cc1c2c(c(N3CCN(Cc4ccccc4)CC3)n3c1nc1ccccc13)CCC2 | 241.42 | > 10000 |
| N#Cc1c2c(c(N3CCN(c4ccccn4)CC3)n3c1nc1ccccc13)CCC2 | 174.41 | > 10000 |
| CCN1C(C)=C(C)S/C1=C\c1ccc2cc(C)ccc2[n+]1C | 14.93 | 11.3 |
| Cc1ccc(-n2c(-c3ccccc3)cc(C=NNC(=O)c3cccc(O)c3)c2-c2ccccc2)cc1 | 26.72 | 20.2 |
| CCOc1ccc2ncc(S(=O)(=O)c3ccc(OC)cc3)c(N3CCN(C)CC3)c2c1 | 63.67 | 10.7 |
| Cc1cccc(N2C(N)=NC(N)=NC2(C)C)c1.Cl | 38.51 | 4.25 |
| COc1ccc(-c2c(C(F)(F)F)nn(C)c2NC(=O)Nc2ccc(F)cc2F)cc1 | 103.33 | 3450 |
| CCOC(=O)C1=C(C)NC2=C(C(=O)C(C(=O)OCC)C(c3cccc(OC)c3)C2)C1c1cc(OC)c(OC)c(OC)c1 (configuration not stated) | 109.59 | 232 |
| COc1ccc(C2CC3=NC(C)=C(C(=O)OC(C)C)C(c4ccccc4OC)C3=C(O)C2)cc1OC (configuration not stated) | 182.03 | > 10000 |
| [Cl-].c1ccc(Cc2cc[n+](Cc3ccccc3)cc2)cc1 | 127.34 | 4520 |
| CCCCNC(=O)C(CC)Sc1nnc(-c2ccc(C)cc2)c(-c2ccc(C)cc2)n1 (configuration not stated) | 31 | 291 |
| O=C(Nc1ccc(-c2nc3cc(NC(=O)c4ccc(Br)o4)ccc3[nH]2)cc1)c1ccc(Br)o1 | 101.14 | 812 |
| CCOC(=O)C1(CC)CC(C)(C(=O)C[n+]2cccc(Br)c2)OC1=O.[Br-] (configuration not stated) | 178.59 | > 10000 |
| COc1cncc(-c2cncc(-c3ccc(C)cc3)n2)c1 |  | > 10000 |
| CC[n+]1c(/C=C/C=C2\N(C)c3ccccc3C2(C)C)n(Cc2ccccc2)c2ccccc21 | 13.99 | 6.76 |
| COc1cc(C(=O)NCCc2ccccn2)ccc1OC1CCN(CC(c2ccccc2)c2ccccc2)CC1 |  | 1280 |
| CCCCNC(=O)C1CCC(CN(Cc2c(Cl)cccc2Cl)S(=O)(=O)c2ccc(Br)cc2)CC1 (configuration not stated) | 29.64 | 124 |
| CCOC(=O)c1ccc(NC(=O)CSc2nc(NCc3ccccc3)c3ccccc3n2)cc1 | 69.2 | 38.1 |
| Cc1nc2cc(-c3ccc(I)cc3)nn2c(O)c1C | 35.28 | 118 |
| Cc1ccc(-c2cn3c([n+]2-c2ccc(C)cc2)CCCCC3)cc1 | 27.24 | 146 |
| N#CC1=C(N)Oc2c3c(c4ccccc4c2C1c1ccc(F)cc1)C(c1ccc(F)cc1)C(C#N)=C(N)O3 (configuration not stated) | 105.63 | 3930 |

| SMILES | Schizont size [um] | IC50 [nM] |
| --- | --- | --- |
| C[C@@H]1CCC[C@@H](C[C@H]2Cc3cc(O)cc(O)c3C(=O)O2)O1 | 41.96 | 112 |
| CC(=O)Nc1ccc(-c2nc(-c3ccc(Oc4ccc(-c5[nH]c(-c6ccc(NC(C)=O)cc6)nc5-c5ccccc5)cc4)cc3)c(-c3ccccc3)[nH]2)cc1 | 112.31 | > 3730 |
| CC(=O)N1c2ccc(C)cc2C(C)(c2ccccc2)CC1(C)C (configuration not stated) | 105.42 | 1250 |
| CCSc1ccc2ccccc2[n+]1CC.[I-] | 209.06 | > 10000 |
| CCc1cc2c(cc1-c1csc(NC(=N)N)n1)C(C)(C)CCC2(C)C | 92.27 | 2900 |
| Brc1ccc(-c2cn3c([n+]2-c2ccccc2)SCC3)cc1.[Br-] | 78.7 | 828 |
| Cc1cc(N)c2ccccc2[n+]1CCCCCCCCCC[n+]1c(C)cc(N)c2ccccc21.[Cl-].[Cl-] [DEQUALINIUM CHLORIDE] | 40.29 | 566 |
| c1ccc2cc3c(N4CCN(CCN5CCN(c6ccnc7cc8ccccc8cc67)CC5)CC4)ccnc3cc2c1 | 135.69 | 2910 |
| CCOC(=O)CN(N=O)C1=C(N2CC2)C(=O)c2ccccc2C1=O | 35.8 | 480 |
| c1ccc(-c2cc(N3CCN(c4ccccn4)CC3)nc(-c3ccccn3)n2)nc1 | 24.32 | 17.5 |
| CCc1c(C#N)c(N)nc(SCC(=O)c2ccc(C)cc2)c1C#N | 189.13 | > 10000 |
| N=c1c2c(n(Cc3ccc(Cl)cc3)c3c1CCC3)CCC2 | 32.57 | 91.1 |
| CCN1C(=O)N(CC)C(NNC(N)=S)C1NNC(N)=S (configuration not stated) | 103.75 | 68.6 |
| COc1cccc(CNC(=O)C2CNCC2c2ccc(C(F)(F)F)cc2)c1 (configuration not stated) |  | 857 |
| O=C1CC(c2ccccc2)CC2=C1C(c1ccccc1[N+](=O)[O-])Nc1ccccc1N2 (configuration not stated) | 201.65 | > 10000 |
| CCC[n+]1cccc2ccc3cccnc3c21 | 43.42 | 903 |
| O=C(Cc1cccs1)N1CCN(c2ccccn2)CC1 | 189.55 | > 10000 |
| O=C(c1cccc(Cl)c1)N1CCN(c2ccc([N+](=O)[O-])c(NC3CC3)c2)CC1 | 102.71 | 3200 |
| Cl.Fc1ccccc1Nc1nc(NCc2ccccc2)c2ccccc2n1 | 37.58 | 690 |
| Cc1nc2ccccc2c(=O)n1-c1ccc([N+](=O)[O-])cc1 | 246.01 | > 10000 |
| CCCCN(CC)CCNC(=O)C1c2ccccc2C(=O)N(Cc2ccc(F)cc2)C1c1ccc(OC)cc1 (configuration not stated) | 63.36 | 89.1 |
| COc1ccc2cc3[n+](cc2c1OC)CCc1cc2c(cc1-3)OCO2.[Cl-] [BERBERINE CHLORIDE] | 102.08 | 548 |
| CC(Oc1ccc(Cl)cc1Cl)c1nc(-c2ccc(NC(=O)c3cccs3)cc2)no1 (configuration not stated) | 21.92 | 114 |
| c1ccc(OCCOc2ccc(Nc3ccnc4cc5ccccc5cc34)cc2)cc1 | 18.06 | 67.5 |
